For two molecules, Activity, MIC and inhibition results are on record in ChEMBL document CHEMBL1212757, “A single mutation in enzyme I of the sugar phosphotransferase system confers penicillin tolerance to Streptococcus gordonii” (2010).

Assay [1] concerns Streptococcus gordonii. Description: Antimicrobial activity against wild type streptomycin-susceptible Streptococcus gordonii assessed as bacterial count at 2 ug/ml after 24 hrs by macrodilution method. The assay is classed as functional. The essentials: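 Time-kill assay: exponentially growing cultures in BHI broth at 37°C without aeration. Penicillin G was added at 2 μg/ml when OD600 reached 0.2 (about 1 × 10^8 CFU/ml). Viable counts were taken on agar plates, and the result is the loss of log10 CFU/ml after 24 h of exposure.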

The test system of assay [2] is Streptococcus gordonii. Description: Antimicrobial activity against […] and streptomycin-resistant Streptococcus gordonii Tol1 harboring Tol1 mutation in ptsI assessed as bacterial count at 2 ug/ml after 24 hrs by macrodilution assay. The assay is classed as functional.
For assay [3], the system named is Streptococcus gordonii. Description: Antimicrobial activity against erythromycin- and streptomycin-resistant Streptococcus gordonii Tol1 harboring R483P mutation in ptsI assessed as bacterial count at 2 ug/ml after 24 hrs by macrodilution technique. Format: functional.
For assay [4], the system named is Streptococcus gordonii. Description: Antimicrobial activity against wild type streptomycin-susceptible Streptococcus gordonii after 24 hrs by macrodilution method. Format: functional. The essentials: (§1)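 MIC by standard broth macrodilution; streptococci grown at 37°C in BHI broth without aeration.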
Assay [5] concerns Streptococcus gordonii. In words: Antimicrobial activity against […] and streptomycin-resistant Streptococcus gordonii Tol1 harboring Tol1 mutation in ptsI after 24 hrs by macrodilution assay. Format: functional. The following applies: Tol1, 24 h. A digest of the protocol: as §1
Assay [6] has as its system Streptococcus gordonii. Description: Antimicrobial activity against wild type streptomycin-susceptible Streptococcus gordonii harboring P483R mutation in ptsI assessed as bacterial count at 2 ug/ml after 24 hrs by macrodilution technique.
For assay [7], the system named is Streptococcus gordonii. Description: Antimicrobial activity against wild type streptomycin-susceptible Streptococcus gordonii assessed as decrease in [14C]glucose uptake at 2 ug/ml after 60 mins by liquid scintillation counting. The assay is classed as functional, organism-based. A digest of the protocol: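 Cells were grown in BHI to OD550 of about 0.3, then exposed to penicillin at 2 μg/ml for 20, 40 or 60 min. They were washed in PBS-5 mM MgCl2, concentrated, and preincubated for 10 min at 35°C. Uptake was started with 20 mM stock [14C]glucose (600 dpm/nmol). Timed aliquots went into cold stop buffer, were filtered on glass fiber, and were counted by scintillation. A 4°C high-dilution sample corrected for nonspecific binding.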

Assay [8] concerns Streptococcus gordonii. In words: Antimicrobial activity against wild type streptomycin-susceptible Streptococcus gordonii harboring […] mutation in ptsI assessed as decrease in [14C]glucose uptake at 2 ug/ml after 60 mins by liquid scintillation counting. The assay is classed as functional, organism-based. A digest of the protocol: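 Cells grown in BHI to OD550 ca 0.3, exposed to 2 μg/ml penicillin for 20, 40 or 60 min, washed in PBS-5 mM MgCl2, preincubated 10 min at 35°C; uptake started with [14C]glucose (600 dpm/nmol), aliquots diluted in cold stopping buffer, filtered on glass fibre, counted by liquid scintillation; 4°C high-dilution adsorption control.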

The test system of assay [9] is Streptococcus gordonii. In words: Antimicrobial activity against wild type streptomycin-susceptible Streptococcus gordonii infected in Wistar rat assessed as decrease in bacterial infection at 300000 U/kg, sc administered 16 hrs after infection every 12 hrs for 2 days measured within 3 days post last dose. Format: functional, organism-based. The essentials: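 Female Wistar rats carried sterile aortic vegetations. After 24 h they were challenged i.v. with 10^7 CFU of exponential-phase streptococci in 0.5 ml saline. From 16 h post-inoculation, procaine penicillin 300,000 U/kg was given s.c. every 12 h for 2 days. Untreated controls were killed at therapy onset, and treated rats 12 h after the trough of the last dose. Vegetations were weighed and plated for CFU.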

The test system of assay [10] is Streptococcus gordonii. In words: Antimicrobial activity against wild type streptomycin-susceptible Streptococcus gordonii harboring […] mutation in ptsI infected in Wistar rat assessed as decrease in bacterial infection at 300000 U/kg, sc administered 16 hrs after infection every 12 hrs for 2 days measured within 3 days post last dose. Format: functional, organism-based.

For assay [11], the system named is Streptococcus gordonii. In words: Antimicrobial activity against […] and streptomycin-resistant Streptococcus gordonii Tol1 harboring Tol1 mutation infected in Wistar rat assessed as protection against bacterial infection at 300000 U/kg, sc administered 16 hrs after infection every 12 hrs for 2 days measured within 3 days post last dose. The assay is classed as functional, organism-based.

Assay [12] concerns Streptococcus gordonii. In words: Antimicrobial activity against erythromycin- and streptomycin-resistant Streptococcus gordonii Tol1 harboring R483P mutation in ptsI infected in Wistar rat assessed as protection against bacterial infection at 300000 U/kg, sc administered 16 hrs after infection every 12 hrs for 2 days measured within 3 days post last dose. The assay is classed as functional, organism-based.

Structures are written as SMILES. Converted amounts (≈) assume the structure as drawn. The source made the active and inactive calls. The rule behind the calls is not given here.

As for `C[C@@H](O)[C@H]1C(=O)N2C(C(=O)O)=C(SCCNC=N)C[C@H]12` [IMIPENEM ANHYDROUS], the Activity in the assay on Streptococcus gordonii [1] was determined as 6.1 log10CFU/ml; in the assay with Streptococcus gordonii [2], 2 log10CFU/ml; in the assay with Streptococcus gordonii [3] it was 5.3 log10CFU/ml; in the assay on Streptococcus gordonii [6], 2.1 log10CFU/ml. Moreover, the MIC against Streptococcus gordonii [4] and against Streptococcus gordonii [5] was 4 ng/mL (≈ 0.0134 µM) throughout.

As to `CC1(C)S[C@@H]2[C@H](NC(=O)Cc3ccccc3)C(=O)N2[C@H]1C(=O)O` [PENICILLIN G], the Activity amounted to 4.5 log10CFU/ml with Streptococcus gordonii [1], 0.6 log10CFU/ml in the assay on Streptococcus gordonii [2], 3.9 log10CFU/ml with Streptococcus gordonii [3] and 0.7 log10CFU/ml in the assay with Streptococcus gordonii [6]. Besides, the MIC against Streptococcus gordonii [4] and against Streptococcus gordonii [5] was 8 ng/mL (≈ 0.0239 µM) in each case. Moreover, the inhibition entry with Streptococcus gordonii [7], in the assay with Streptococcus gordonii [8] and in the assay on Streptococcus gordonii [9] was “Active” throughout. Further, the inhibition entry in the assay with Streptococcus gordonii [10] and in the assay with Streptococcus gordonii [11] was “inactive” throughout. For the same molecule, in the assay on Streptococcus gordonii [12], the outcome was Active.
